In publication PMC7233370 (Journal of medicinal chemistry, 2020):
Entries after “also recorded” stand apart in the source; their conditions may differ.

Key:
yGsy2p [1] = biological target: T1, yGsy2p (Saccharomyces cerevisiae, UniProt P27472); test: 14C-glucose incorporation assay, yGsy2p inhibition; assay type: biochemical; settings: co-variation of UDPG and inhibitor
T1 sequence (P27472 1-705): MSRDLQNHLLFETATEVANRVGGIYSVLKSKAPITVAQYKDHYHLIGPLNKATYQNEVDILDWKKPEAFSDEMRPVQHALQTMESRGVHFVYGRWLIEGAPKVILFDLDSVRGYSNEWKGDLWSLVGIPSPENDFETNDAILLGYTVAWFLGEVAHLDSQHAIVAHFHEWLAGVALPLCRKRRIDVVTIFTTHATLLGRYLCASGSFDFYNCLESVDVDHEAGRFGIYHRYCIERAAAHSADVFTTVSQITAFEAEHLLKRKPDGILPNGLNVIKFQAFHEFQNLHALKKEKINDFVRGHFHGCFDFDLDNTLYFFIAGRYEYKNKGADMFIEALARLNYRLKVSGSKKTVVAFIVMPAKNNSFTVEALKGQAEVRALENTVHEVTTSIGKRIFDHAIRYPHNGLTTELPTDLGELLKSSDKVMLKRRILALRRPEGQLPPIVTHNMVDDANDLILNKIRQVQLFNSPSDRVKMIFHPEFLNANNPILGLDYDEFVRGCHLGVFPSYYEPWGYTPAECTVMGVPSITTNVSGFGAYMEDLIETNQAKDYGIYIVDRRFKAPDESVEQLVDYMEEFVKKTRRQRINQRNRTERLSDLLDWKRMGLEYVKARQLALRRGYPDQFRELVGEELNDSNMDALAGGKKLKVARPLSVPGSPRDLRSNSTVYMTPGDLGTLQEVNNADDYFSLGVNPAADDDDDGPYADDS

wild-type hGYS1 = biological target: T2, wild-type hGYS1 (Homo sapiens, UniProt P13807); test: 14C-glucose incorporation assay, wild-type hGYS1 inhibition; assay type: biochemical; settings: for improvement in potency toward hGYS1 relative to H23: ratio of IC50 values versus H23
T2 sequence (P13807 1-737): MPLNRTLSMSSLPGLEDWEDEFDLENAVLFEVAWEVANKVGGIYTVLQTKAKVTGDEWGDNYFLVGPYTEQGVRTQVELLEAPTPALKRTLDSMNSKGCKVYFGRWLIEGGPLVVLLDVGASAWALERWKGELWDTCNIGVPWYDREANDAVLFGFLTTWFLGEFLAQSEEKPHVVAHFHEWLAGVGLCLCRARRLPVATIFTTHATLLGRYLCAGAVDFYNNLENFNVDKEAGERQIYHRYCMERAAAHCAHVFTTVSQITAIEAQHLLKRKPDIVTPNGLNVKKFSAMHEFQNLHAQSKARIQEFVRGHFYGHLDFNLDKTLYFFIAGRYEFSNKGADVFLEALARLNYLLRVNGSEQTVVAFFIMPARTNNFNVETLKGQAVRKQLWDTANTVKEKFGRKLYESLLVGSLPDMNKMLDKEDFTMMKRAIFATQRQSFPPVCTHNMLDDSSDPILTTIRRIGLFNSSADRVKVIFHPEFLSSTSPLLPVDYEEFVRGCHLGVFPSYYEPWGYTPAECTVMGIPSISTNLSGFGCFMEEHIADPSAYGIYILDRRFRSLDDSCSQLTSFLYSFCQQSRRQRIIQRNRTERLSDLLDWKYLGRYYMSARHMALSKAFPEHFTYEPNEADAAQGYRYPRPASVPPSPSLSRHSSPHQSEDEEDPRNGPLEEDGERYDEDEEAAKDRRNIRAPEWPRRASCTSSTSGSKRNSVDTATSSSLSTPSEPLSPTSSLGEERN

yGsy2p Y513L mutant = yGsy2p Y513L mutant (Saccharomyces cerevisiae, UniProt P27472, Y513L); test: Inhibition of yGsy2p active-site mutant Y513L; assay type: biochemical; settings: saturating G6P (7.2 mM)
Chain of yGsy2p Y513L mutant (P27472 whole entry Y513L): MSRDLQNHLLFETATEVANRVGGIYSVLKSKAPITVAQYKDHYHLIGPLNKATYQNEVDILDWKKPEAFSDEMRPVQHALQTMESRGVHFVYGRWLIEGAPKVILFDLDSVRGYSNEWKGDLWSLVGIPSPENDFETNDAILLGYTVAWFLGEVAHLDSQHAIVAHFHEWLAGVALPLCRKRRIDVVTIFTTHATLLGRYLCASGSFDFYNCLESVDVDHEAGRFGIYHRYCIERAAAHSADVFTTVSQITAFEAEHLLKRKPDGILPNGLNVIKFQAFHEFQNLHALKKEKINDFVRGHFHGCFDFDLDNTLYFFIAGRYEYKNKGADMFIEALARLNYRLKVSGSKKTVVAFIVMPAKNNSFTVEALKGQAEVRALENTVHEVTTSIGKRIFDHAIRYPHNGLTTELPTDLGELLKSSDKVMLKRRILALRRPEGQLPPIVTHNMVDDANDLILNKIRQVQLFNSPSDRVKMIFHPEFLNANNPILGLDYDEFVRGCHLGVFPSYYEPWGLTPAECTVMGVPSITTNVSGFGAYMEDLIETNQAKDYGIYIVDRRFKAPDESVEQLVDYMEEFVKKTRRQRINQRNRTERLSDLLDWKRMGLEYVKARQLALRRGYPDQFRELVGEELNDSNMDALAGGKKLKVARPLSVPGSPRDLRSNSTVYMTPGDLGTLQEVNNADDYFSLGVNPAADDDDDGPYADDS

yGsy2p [2] = biological target: T1, yGsy2p; test: Fluorescence polarization competitive displacement of tracer from yGsy2p; assay type: binding
Summary of the method: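 Fluorescein-labelled glucosamine-6-phosphate tracer at 20 nM final with 4.2 µM yeast Gsy2p in 15 mM Tris-HCl pH 7.8, 15 mM NaCl. Unlabelled G6P titrated from 0.68 µM to 40 mM. Incubated 10 min at 25°C, then polarization read (ex 485/em 535 nm, mP). EC50 of the displacement fit taken as Kd. Triplicate.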

hGYS1 [3] = biological target: T3, hGYS1 (Homo sapiens, UniProt P13807); test: Activation of hGYS1 by G6P or GlcN6P, 14C-glucose incorporation assay; assay type: biochemical
T3 sequence (P13807 1-737): T2 sequence (P13807 1-737)
Summary of the method: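 Full-length human GYS1 was expressed in insect cells. Radiochemical 14C-glucose incorporation assay run at varied G6P or GlcN6P. % activation was plotted against activator concentration and fitted to a hyperbolic binding equation to give AC50. Done in triplicate.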

yGsy2p [4] = biological target: T1, yGsy2p; test: Activation of yGsy2p by G6P, 14C-glucose incorporation assay; assay type: biochemical
Summary of the method: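 His-tagged yeast Gsy2p was expressed in E. coli BL21(DE3) and purified by Ni-NTA then Q-Sepharose. Radiochemical 14C-glucose incorporation assay run at varied G6P. % activation was fitted to a hyperbolic binding equation to give AC50. Done in triplicate.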

hGYS1 [5] = biological target: T3, hGYS1; test: Fluorescence polarization displacement of tracer from hGYS1; assay type: binding; settings: FP assay with hGYS1
hGYS1Δ634S8,11N = biological target: T4, hGYS1Δ634S8,11N (Homo sapiens, UniProt P13807, S11N/S8N); test: 14C-glucose incorporation assay, hGYS1Δ634S8,11N inhibition; assay type: biochemical; settings: read-out: inhibition of truncated hGYS1 (hGYS1Δ634S8,11N)
T4 sequence (P13807 1-634 S8N/S11N limits assumed): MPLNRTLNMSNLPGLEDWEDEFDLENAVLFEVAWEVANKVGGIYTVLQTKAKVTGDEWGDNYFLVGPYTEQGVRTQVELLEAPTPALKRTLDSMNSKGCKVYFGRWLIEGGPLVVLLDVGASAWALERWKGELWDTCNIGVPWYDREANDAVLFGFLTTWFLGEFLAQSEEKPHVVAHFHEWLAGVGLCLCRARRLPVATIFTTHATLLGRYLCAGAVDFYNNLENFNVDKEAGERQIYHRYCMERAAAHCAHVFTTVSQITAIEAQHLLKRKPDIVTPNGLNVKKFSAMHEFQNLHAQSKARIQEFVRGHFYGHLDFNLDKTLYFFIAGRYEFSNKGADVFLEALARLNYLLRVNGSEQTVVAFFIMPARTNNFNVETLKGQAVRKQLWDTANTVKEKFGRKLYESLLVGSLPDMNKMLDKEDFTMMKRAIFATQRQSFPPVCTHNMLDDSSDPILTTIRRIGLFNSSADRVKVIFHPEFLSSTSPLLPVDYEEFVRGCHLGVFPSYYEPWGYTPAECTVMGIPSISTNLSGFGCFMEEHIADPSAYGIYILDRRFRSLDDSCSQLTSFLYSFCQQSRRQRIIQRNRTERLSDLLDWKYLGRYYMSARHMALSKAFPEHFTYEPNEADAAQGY

[6] = biological target: T5, GS activity in HEK293-PTG cell lysates (Homo sapiens, UniProt P13807); test: GS activity in HEK293-PTG cell lysates, 14C-glucose incorporation; assay type: biochemical; settings: 100 μM compound; 0.15 mg/mL lysate; 0.2 mM UDPG, 1 mM G6P
T5 sequence (P13807 1-737): T2 sequence (P13807 1-737)
Summary of the method: (§1)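 HEK293 cells stably transfected with mouse PTG (hygromycin-selected mixed clones) were grown to confluence. Cells were lysed in EDTA/EGTA/NaF buffer with protease inhibitors, vanadate and Triton, freeze-scraped, sonicated, and the lysate diluted 10-fold. Assay: 50 mM Tris-HCl pH 7.8, 6.7 mg/ml glycogen, 0.2 mM UDPG, 1 mM G6P, 2% DMSO, test compound 100 µM. Read-out: 14C-glucose incorporation as % of DMSO control.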

[7] = biological target: T6, GS activity in Rat-1 cell lysates (Rattus norvegicus, UniProt A2RRU1); test: GS activity in Rat-1 cell lysates, 14C-glucose incorporation; assay type: biochemical; settings: 100 μM compound; 0.75 mg/mL lysate; 0.2 mM UDPG, 1 mM G6P
T6 sequence (A2RRU1 1-738): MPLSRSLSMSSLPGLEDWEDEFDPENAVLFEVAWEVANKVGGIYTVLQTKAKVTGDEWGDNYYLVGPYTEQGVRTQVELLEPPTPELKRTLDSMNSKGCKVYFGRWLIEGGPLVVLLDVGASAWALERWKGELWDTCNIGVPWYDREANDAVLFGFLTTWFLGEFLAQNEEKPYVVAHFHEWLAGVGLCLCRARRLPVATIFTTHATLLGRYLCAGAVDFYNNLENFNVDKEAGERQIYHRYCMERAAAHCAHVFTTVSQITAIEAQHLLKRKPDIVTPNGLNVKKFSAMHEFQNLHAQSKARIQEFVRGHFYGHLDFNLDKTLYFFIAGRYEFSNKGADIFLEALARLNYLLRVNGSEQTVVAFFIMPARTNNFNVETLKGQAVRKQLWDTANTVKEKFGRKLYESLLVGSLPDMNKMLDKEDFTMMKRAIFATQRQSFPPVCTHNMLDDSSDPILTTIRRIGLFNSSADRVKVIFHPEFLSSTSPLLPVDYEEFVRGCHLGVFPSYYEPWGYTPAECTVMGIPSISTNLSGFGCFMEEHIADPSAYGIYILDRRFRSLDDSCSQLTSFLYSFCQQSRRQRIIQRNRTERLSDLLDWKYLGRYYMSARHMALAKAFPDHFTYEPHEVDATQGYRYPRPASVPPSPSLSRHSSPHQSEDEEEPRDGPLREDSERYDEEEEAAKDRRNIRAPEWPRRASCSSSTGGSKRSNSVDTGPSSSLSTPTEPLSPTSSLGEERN
Summary of the method: as §1, with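 “Rat-1 fibroblasts” for “HEK293 cells stably transfected with mouse PTG (hygromycin-selected mixed clones)”, “grown in DMEM/10% FBS” for “grown”, “2-fold.” for “10-fold.”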

yGsy2p [8] = biological target: T1, yGsy2p; test: Fluorescence polarization saturation binding of tracer to yGsy2p
Summary of the method: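 Yeast Gsy2p titrated from 0 to 50 µM against 20 nM final fluorescein-labelled glucosamine-6-phosphate tracer in 15 mM Tris-HCl pH 7.8, 15 mM NaCl. Incubated 10 min at 25°C, then polarization read (ex 485/em 535 nm, mP). Saturation curve fitted to a hyperbolic equation for Kd. Triplicate.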

Structure (SMILES): O=c1ccn([C@@H]2O[C@H](COP(=O)(O)OP(=O)(O)O)[C@@H](O)[C@H]2O)c(=O)[nH]1 [UDP, reference compound]
- mode of inhibition of yGsy2p with respect to varied UDPG (yGsy2p [1]): competitive

Structure (SMILES): Oc1ccc(-c2c(-c3ccc(O)c(O)c3O)n[nH]c2C(F)(F)F)cc1 [Compound 23, 4-(4-(4-hydroxyphenyl)-3-(trifluoromethyl)-1H-pyrazol-5-yl)pyrogallol]
- improvement in potency toward hGYS1 relative to H23 (wild-type hGYS1): more than 300 fold
- mode of inhibition for wild-type hGYS1 (wild-type hGYS1; versus UDPG): competitive
- inhibition of Y513L mutant compared with wild-type yGsy2p (yGsy2p Y513L mutant): compromised; also recorded: decreased potency

Structure (SMILES): O=C[C@H](O)[C@@H](O)[C@H](O)[C@H](O)COP(=O)(O)O [Compound G6P, glucose-6-phosphate]
- Kd (yGsy2p [2]): 70.9 ± 3.6 µM
- AC50 (hGYS1 [3]): 1600 ± 100 µM
- AC50 (yGsy2p [4]): 98.1 ± 3.1 µM
- displacement of GlcN6P-coupled fluorophore or fluorophore alone from hGYS1 (hGYS1 [5]): unable to displace

Structure (SMILES): N[C@H]1C(O)O[C@H](COP(=O)(O)O)[C@@H](O)[C@@H]1O (stereo partly drawn) [GlcN6P, glucosamine-6-phosphate]
- AC50 (hGYS1 [3]): 5900 ± 100 µM

Structure (SMILES): COc1cc(-c2c(-c3ccccc3)ncn2CCC2CCCN2C)ccc1O (racemic) [Compound H23, (rac)-2-methoxy-4-(1-(2-(1-methylpyrrolidin-2-yl)ethyl)-4-phenyl-1H-imidazol-5-yl)phenol]
- mode of inhibition of yGsy2p with respect to varied UDPG (yGsy2p [1]): competitive
- inhibition at 100 µM (hGYS1Δ634S8,11N): > 20%
- reduction of synthase activity in HEK293-PTG cell lysate [6]: did not significantly inhibit
- reduction of synthase activity in Rat-1 cell lysate [7]: did not significantly inhibit

Structure (SMILES): O=C(O)CCc1ccc(-c2ccccc2)n1-c1ccc(O)cc1 [Compound 7]
- improvement in potency toward hGYS1 relative to H23 (wild-type hGYS1): 2 fold
- reduction of synthase activity in HEK293-PTG cell lysate [6]: did not significantly inhibit
- reduction of synthase activity in Rat-1 cell lysate [7]: did not significantly inhibit

Structure (SMILES): O=C(CSCCC(=O)N[C@@H]1[C@@H](O)[C@H](O)[C@@H](COP(=O)(O)O)O[C@H]1O)Nc1ccc(-c2c3ccc(=O)cc-3oc3cc(O)ccc23)c(C(=O)O)c1 [GlcN6P-fluorescein-5-Ex]
- Kd (yGsy2p [8]): 7.6 ± 0.7 µM

Structure (SMILES): Cc1[nH]nc(-c2ccc(O)c(O)c2O)c1-c1ccc(Cl)cc1 [Compound 11]
- improvement in potency toward hGYS1 relative to H23 (wild-type hGYS1): 16 fold
